Calls of active or inactive are those of the source. The rule behind the calls is not given here.
Columns and labels:
Staphylococcus aureus = experiment: Antibacterial activity against Staphylococcus aureus up to 100 ug/ml after 16 to 20 hrs by broth microdilution method; format: functional, organism-based
Streptococcus pneumoniae = experiment: Antibacterial activity against Streptococcus pneumoniae up to 100 ug/ml after 16 to 20 hrs by broth microdilution method; format: functional, organism-based
Escherichia coli = experiment: Antibacterial activity against Escherichia coli up to 100 ug/ml after 16 to 20 hrs by broth microdilution method; format: functional, organism-based
[1] = test system: Mycobacterium tuberculosis; experiment: Antimycobacterial activity against Mycobacterium tuberculosis H37Ra by MABA; format: functional; design: concentration or dose not given beside the values
Summary of the method: (§1)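 Compounds in DMSO (100× highest final concentration), diluted in 7H9GC; tested at 100, 50, 10 and 1 µg/mL in triplicate, three experiments. Frozen inoculum diluted in 7H9GC. Read visually and spectrophotometrically. […], mean given. Visual MIC = lowest concentration preventing blue-to-pink change.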

Pseudomonas aeruginosa = experiment: Antibacterial activity against Pseudomonas aeruginosa up to 100 ug/ml after 16 to 20 hrs by broth microdilution method; format: functional, organism-based
Mycobacterium avium [2] = experiment: Antimycobacterial activity against Mycobacterium avium ATCC 25291; format: functional; design: concentration or dose not given beside the values; summary of the method: as §1
Bacillus subtilis = experiment: Antibacterial activity against Bacillus subtilis up to 100 ug/ml after 16 to 20 hrs by broth microdilution method; format: functional, organism-based
Salmonella typhimurium = experiment: Antibacterial activity against Salmonella Typhimurium up to 100 ug/ml after 16 to 20 hrs by broth microdilution method; format: functional, organism-based; conditions: Salmonella enterica subsp. enterica serovar Typhimurium
Enterococcus faecalis = experiment: Antibacterial activity against Enterococcus faecalis up to 100 ug/ml after 16 to 20 hrs by broth microdilution method; format: functional, organism-based
Proteus vulgaris = experiment: Antibacterial activity against Proteus vulgaris up to 100 ug/ml after 16 to 20 hrs by broth microdilution method; format: functional, organism-based
[3] = test system: Staphylococcus epidermidis; experiment: Antibacterial activity against Staphylococcus epidermidis up to 100 ug/ml after 16 to 20 hrs by broth microdilution method; format: functional, organism-based
Mycobacterium avium [4] = experiment: Antimycobacterial activity against Mycobacterium avium ATCC 25291 at 50 ug/mL after 24 to 48 hrs by MABA; format: functional; summary of the method: as §1
[5] = test system: Mycobacterium tuberculosis; experiment: Antimycobacterial activity against Mycobacterium tuberculosis H37Ra at 100 ug/mL after 24 to 48 hrs by MABA; format: functional; summary of the method: as §1
[6] = test system: Mycobacterium tuberculosis; experiment: Antimycobacterial activity against Mycobacterium tuberculosis H37Ra at 50 ug/mL after 24 to 48 hrs by MABA; format: functional; summary of the method: as §1
HepG2 = experiment: Toxicity against HepG2 cells; format: functional, cell-based; conditions: Homo sapiens
[7] = test system: Mycobacterium tuberculosis; experiment: Antimycobacterial activity against Mycobacterium tuberculosis H37Ra at 10 ug/mL after 24 to 48 hrs by MABA; format: functional; summary of the method: as §1
Mycobacterium avium [8] = experiment: Antimycobacterial activity against Mycobacterium avium ATCC 25291 at 100 ug/mL after 24 to 48 hrs by MABA; format: functional; summary of the method: as §1

Row | Structure (SMILES) | Activity (Staphylococcus aureus) | Activity (Streptococcus pneumoniae) | Activity (Escherichia coli) | Inhibition [1] [%] | Activity (Pseudomonas aeruginosa) | Inhibition (Mycobacterium avium [2]) [%] | Activity (Bacillus subtilis) | Activity (Salmonella typhimurium) | Activity (Enterococcus faecalis) | Activity (Proteus vulgaris) | Activity [3] | inhibition at 50 µg/mL (Mycobacterium avium [4]) [%] | inhibition at 100 µg/mL [5] [%] | inhibition at 50 µg/mL [6] [%] | Activity (HepG2) | inhibition at 10 µg/mL [7] [%] | inhibition at 100 µg/mL (Mycobacterium avium [8]) [%]
1 | CCCCCC#Cc1cn(COCCO)c(=O)[nH]c1=O | inactive | inactive | inactive | 0 | inactive | 0 | inactive | inactive | inactive | inactive | inactive |  |  |  |  |  | 
2 | O=c1[nH]c(=O)n(COCCO)cc1Br | inactive | inactive | inactive | 0 | inactive | 0 | inactive | inactive | inactive | inactive | inactive |  |  |  |  |  | 
3 | Cc1cn(COCCO)c(=O)[nH]c1=O | inactive | inactive | inactive | 0 | inactive | 0 | inactive | inactive | inactive | inactive | inactive |  |  |  |  |  | 
4 | CCCCCCCCCCC#Cc1cn(COCCO)c(=O)n(C#CCCCCCCCCCC)c1=O | inactive | inactive | inactive | 0 | inactive | 0 | inactive | inactive | inactive | inactive | inactive |  |  |  |  |  | 
5 | [N-]=[N+]=NC(CI)c1cn(COCCO)c(=O)[nH]c1=O (configuration not stated) | inactive | inactive | inactive |  | inactive |  | inactive | inactive | inactive | inactive | inactive | 50 | 100 | 100 | Not toxic | 50 | 50
6 | Nc1cn(COCCO)c(=O)[nH]c1=O | inactive | inactive | inactive | 0 | inactive | 0 | inactive | inactive | inactive | inactive | inactive |  |  |  |  |  | 
7 | [N-]=[N+]=NC(CI)c1cn(COC(CO)CO)c(=O)[nH]c1=O (configuration not stated) | inactive | inactive | inactive | 0 | inactive | 0 | inactive | inactive | inactive | inactive | inactive |  |  |  |  |  | 
8 | C=C(N=[N+]=[N-])c1cn(COC(CO)CO)c(=O)[nH]c1=O | inactive | inactive | inactive | 0 | inactive | 0 | inactive | inactive | inactive | inactive | inactive |  |  |  |  |  | 
9 | O=c1ccn(COCCO)c(=O)[nH]1 | inactive | inactive | inactive | 0 | inactive | 0 | inactive | inactive | inactive | inactive | inactive |  |  |  |  |  | 
10 | O=c1[nH]c(=O)n(COCCO)cc1I | inactive | inactive | inactive | 0 | inactive | 0 | inactive | inactive | inactive | inactive | inactive |  |  |  |  |  | 
11 | CCc1cn(COCCO)c(=O)[nH]c1=O | inactive | inactive | inactive | 0 | inactive | 0 | inactive | inactive | inactive | inactive | inactive |  |  |  |  |  | 
12 | [N-]=[N+]=NC(CBr)c1cn(COCCO)c(=O)[nH]c1=O (configuration not stated) | inactive | inactive | inactive |  | inactive |  | inactive | inactive | inactive | inactive | inactive | 100 | 100 | 100 | Not toxic | 50 | 
13 | [N-]=[N+]=NC(CBr)c1cn(COC(CO)CO)c(=O)[nH]c1=O (configuration not stated) | inactive | inactive | inactive | 0 | inactive | 0 | inactive | inactive | inactive | inactive | inactive |  |  |  |  |  | 
14 | C=Cc1cn(COCCO)c(=O)[nH]c1=O | inactive | inactive | inactive | 0 | inactive | 0 | inactive | inactive | inactive | inactive | inactive |  |  |  |  |  | 
15 | C=Cc1cn(COC(CO)CO)c(=O)[nH]c1=O | inactive | inactive | inactive | 0 | inactive | 0 | inactive | inactive | inactive | inactive | inactive |  |  |  |  |  | 
16 | O=c1[nH]c(=O)n(COCCO)cc1Cl | inactive | inactive | inactive | 0 | inactive | 0 | inactive | inactive | inactive | inactive | inactive |  |  |  |  |  | 
17 | O=c1[nH]c(=O)n(COCCO)cc1[N+](=O)[O-] | inactive | inactive | inactive | 0 | inactive | 0 | inactive | inactive | inactive | inactive | inactive |  |  |  |  |  | 
18 | [N-]=[N+]=NC(CCl)c1cn(COC(CO)CO)c(=O)[nH]c1=O (configuration not stated) | inactive | inactive | inactive | 0 | inactive | 0 | inactive | inactive | inactive | inactive | inactive |  |  |  |  |  | 
19 | O=c1[nH]c(=O)n(COC(CO)CO)cc1I [IODACYCLUR] | inactive | inactive | inactive | 0 | inactive | 0 | inactive | inactive | inactive | inactive | inactive |  |  |  |  |  | 
20 | O=c1[nH]c(=O)n(COCCO)cc1F | inactive | inactive | inactive | 0 | inactive | 0 | inactive | inactive | inactive | inactive | inactive |  |  |  |  |  | 
